Converted amounts (≈) assume the structure as drawn.
Tests used:
[1] = tested on: Streptococcus sp.; test: In vitro inhibitory activity against Streptococci EryRi (98); assay type: functional
[2] = tested on: Haemophilus; test: In vitro inhibitory activity against Haemophilus AmpR (37); assay type: functional
[3] = tested on: Enterococcus; test: In vitro inhibitory activity against enterococci EryRi (19); assay type: functional
[4] = tested on: Mus musculus; test: In Vivo evaluation for its effective dose against Streptococcus pneumoniae (030SJ6 EryRc); assay type: functional
Method in brief: (§1)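 Male Charles River CD1 mice, 20-22 g, 10 per dose group, infected intraperitoneally with 0.5 mL diluted overnight broth culture (physiological buffer or 5% hog mucine) at 10-100 times the minimal lethal dose. Compound suspended in carboxymethylcellulose, 0.5 mL given orally immediately and 4 h postinfection. Survival followed 8-10 days; ED50 (unitary dose protecting 50% from death) by Litchfield-Wilcoxon probit method.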

[5] = tested on: Mus musculus; test: In Vivo evaluation for its effective dose against Streptococcus pneumoniae (030MV2 EryRc); assay type: functional; method in brief: as §1
[6] = In vitro inhibitory activity against Pneumococci PenR (65); assay type: functional
[7] = tested on: Streptococcus pneumoniae; test: In vitro inhibitory activity against Streptococcus pneumoniae (EryRi 030SJ5i); assay type: functional
Method in brief: (§2)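 Two-fold agar dilution on Mueller-Hinton agar (pH 7.4). Inoculum from overnight plate cultures suspended in Mueller-Hinton broth, adjusted to 10^9 CFU/mL, diluted 1:200 and spotted by multipoint inoculator at about 10^4 CFU/spot. Plates incubated 37 °C for 20 h. MIC taken as lowest concentration with no visible growth.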

[8] = tested on: Mus musculus; test: In Vivo evaluation for its effective dose against Streptococcus pyogenes (02A1UC1); assay type: functional; method in brief: as §1
[9] = tested on: Staphylococcus aureus; test: In vitro inhibitory activity against Staphylococcus aureus (011UC4); assay type: functional; method in brief: as §2
[10] = tested on: Staphylococcus sp.; test: In vitro inhibitory activity against Staphylococci EryRc (23); assay type: functional
[11] = tested on: Mus musculus; test: In Vivo evaluation for its effective dose against Streptococcus pneumoniae (032UC1); assay type: functional; method in brief: as §1
[12] = tested on: Escherichia coli; test: In vitro inhibitory activity against Escherichia coli (250 UC5); assay type: functional; method in brief: as §2
[13] = tested on: Haemophilus influenzae; test: In vitro inhibitory activity against Haemophilus influenzae (351HT3); assay type: functional; method in brief: as §2
[14] = tested on: Staphylococcus aureus; test: In vitro inhibitory activity against Staphylococcus aureus (EryRi 011GO25i); assay type: functional; method in brief: as §2
[15] = In vitro inhibitory activity against Pneumococci EryRc (34); assay type: functional
[16] = tested on: Mus musculus; test: In Vivo evaluation for its effective dose against Staphylococcus aureus (011GO25 EryRi.; assay type: functional; method in brief: as §1
[17] = tested on: Streptococcus pneumoniae; test: In vitro inhibitory activity against Streptococcus pneumoniae (EryRc 030SJ1); assay type: functional; method in brief: as §2
[18] = tested on: Streptococcus pneumoniae; test: In vitro inhibitory activity against Streptococcus pneumoniae (032UC1); assay type: functional; method in brief: as §2
[19] = tested on: Streptococcus pyogenes; test: In vitro inhibitory activity against Streptococcus pyogenes (02A1UC1); assay type: functional; method in brief: as §2
[20] = tested on: Staphylococcus epidermidis; test: In vitro inhibitory activity against Staphylococcus epidermidis (EryRi 012GO11i); assay type: functional; method in brief: as §2
[21] = tested on: Mus musculus; test: In Vivo evaluation for its effective dose against Staphylococcus aureus (011UC4).; assay type: functional; method in brief: as §1
[22] = tested on: Enterococcus; test: In vitro inhibitory activity against enterococci EryRc (13); assay type: functional
[23] = tested on: Staphylococcus aureus; test: In vitro inhibitory activity against Staphylococcus aureus (EryRc 011CB20); assay type: functional; method in brief: as §2
[24] = tested on: Mus musculus; test: In Vivo evaluation for its effective dose against Haemophilus influenzae (351RD7 AmpR beta (+)); assay type: functional; method in brief: as §1
[25] = tested on: Mus musculus; test: In Vivo evaluation for its effective dose against Haemophilus influenzae (351GR1); assay type: functional; method in brief: as §1
[26] = tested on: Mus musculus; test: In Vivo evaluation for its effective dose against Streptococcus pneumoniae (030RO1 EryRi); assay type: functional; method in brief: as §1
[27] = tested on: Mus musculus; test: In Vivo evaluation for its effective dose against Streptococcus pneumoniae (030Cr29 EryRc); assay type: functional; method in brief: as §1
[28] = tested on: Staphylococcus sp.; test: In vitro inhibitory activity against Staphylococci EryRi (65); assay type: functional
[29] = tested on: Mus musculus; test: In Vivo evaluation for its effective dose against Haemophilus influenzae (351TO19 AmpR beta (-)); assay type: functional; method in brief: as §1
[30] = tested on: Haemophilus influenzae; test: In vitro inhibitory activity against Haemophilus influenzae (351CB12); assay type: functional; method in brief: as §2
[31] = tested on: Haemophilus; test: In vitro inhibitory activity against Haemophilus AmpS (43); assay type: functional
[32] = tested on: Mus musculus; test: In Vivo evaluation for its effective dose against Streptococcus pneumoniae (030SJ1 EryRc); assay type: functional; method in brief: as §1
[33] = tested on: Streptococcus sp.; test: In vitro inhibitory activity against Streptococci EryR (27); assay type: functional
[34] = tested on: Streptococcus sp; test: In vitro inhibitory activity against Streptococci EryRi (98)
[35] = tested on: Streptococcus sp; test: In vitro inhibitory activity against Streptococci EryR (27)
[36] = tested on: Streptococcus sp; test: as above; remark: listed apart in the source
[37] = tested on: Staphylococcus sp.; test: In vitro inhibitory activity against Staphylococci EryRc (13); assay type: functional
[38] = tested on: Streptococcus sp; test: In vitro inhibitory activity against Streptococci EryRi (98); remark: listed apart in the source

Work on `CC[C@H]1OC(=O)[C@H](C)[C@@H](O[C@H]2C[C@@](C)(OC)[C@@H](O)[C@H](C)O2)[C@H](C)[C@@H](O[C@@H]2O[C@H](C)C[C@H](N(C)C)[C@H]2O)[C@](C)(O)C[C@@H](C)C(=O)[C@H](C)[C@@H](O)[C@]1(C)O` [ERYTHROMYCIN] yielded an MIC50 [1] of 20 µg/mL (≈ 27.3 µM), an MIC90 [1] of 40 µg/mL (≈ 54.5 µM) and an MIC50 [2] of 1.2 µg/mL (≈ 1.64 µM). For the same compound, the MIC90 [2] was 10 µg/mL (≈ 13.6 µM), the MIC50 [3] was 2.5 µg/mL (≈ 3.41 µM) and the MIC90 [3] was 10 µg/mL (≈ 13.6 µM). For the same compound, the ED50 [4] was > 100 mg/kg, the ED50 [5] was > 100 mg/kg and the MIC50 [6] was 0.6 µg/mL (≈ 0.818 µM). It also gave an MIC90 [6] of 40 µg/mL (≈ 54.5 µM), an MIC [7] of 40 µg/mL (≈ 54.5 µM) and an ED50 [8] of 300 mg/kg. The MIC [9] was 0.3 µg/mL (≈ 0.409 µM), the MIC50 [10] was 40 µg/mL (≈ 54.5 µM) and the MIC90 [10] was 40 µg/mL (≈ 54.5 µM). For the same compound, the ED50 [11] was 18.3 mg/kg, the MIC [12] was 40 µg/mL (≈ 54.5 µM) and the MIC [13] was 2.5 µg/mL (≈ 3.41 µM). The MIC [14] was 40 µg/mL (≈ 54.5 µM), the MIC50 [15] was 40 µg/mL (≈ 54.5 µM) and the MIC90 [15] was 40 µg/mL (≈ 54.5 µM). The ED50 [16] was > 100 mg/kg, the MIC [17] was 40 µg/mL (≈ 54.5 µM) and the MIC [18] was 0.08 µg/mL (≈ 0.109 µM). For the same compound, the MIC [19] was 0.08 µg/mL (≈ 0.109 µM), the MIC [20] was 40 µg/mL (≈ 54.5 µM) and the ED50 [21] was 57 mg/kg. It also gave an MIC50 [22] of 40 µg/mL (≈ 54.5 µM), an MIC90 [22] of 40 µg/mL (≈ 54.5 µM) and an MIC [23] of 40 µg/mL (≈ 54.5 µM). The ED50 [24] was 326 mg/kg, the ED50 [25] was 346 mg/kg and the ED50 [26] was > 100 mg/kg. The ED50 [27] was > 100 mg/kg, the MIC50 [28] was 40 µg/mL (≈ 54.5 µM) and the MIC90 [28] was 40 µg/mL (≈ 54.5 µM). For the same compound, the ED50 [29] was 442 mg/kg, the MIC [30] was 2.5 µg/mL (≈ 3.41 µM) and the MIC50 [31] was 1.2 µg/mL (≈ 1.64 µM). The MIC90 [31] was 5 µg/mL (≈ 6.81 µM), the ED50 [32] was > 100 mg/kg and the MIC50 [33] was 5 µg/mL (≈ 6.81 µM). For the same compound, the MIC90 [33] was 40 µg/mL (≈ 54.5 µM).

With `CC[C@H]1OC(=O)[C@H](C)[C@@H](O[C@H]2C[C@@](C)(OC)[C@@H](O)[C@H](C)O2)[C@H](C)[C@@H](O[C@@H]2O[C@H](C)C[C@H](N(C)C)[C@H]2O)[C@](C)(OC)C[C@@H](C)C(=O)[C@H](C)[C@@H](O)[C@]1(C)O` [CLARITHROMYCIN] the MIC50 [2] was 2.5 µg/mL (≈ 3.34 µM), the MIC90 [2] was 10 µg/mL (≈ 13.4 µM) and the MIC50 [3] was 1.2 µg/mL (≈ 1.6 µM). For the same compound, the MIC90 [3] was 10 µg/mL (≈ 13.4 µM), the ED50 [4] was > 100 mg/kg and the ED50 [5] was > 100 mg/kg. It also gave an MIC50 [6] of 0.3 µg/mL (≈ 0.401 µM), an MIC90 [6] of 40 µg/mL (≈ 53.5 µM) and an MIC [7] of 40 µg/mL (≈ 53.5 µM). The ED50 [8] was 16 mg/kg, the MIC [9] was 0.3 µg/mL (≈ 0.401 µM) and the ED50 [11] was > 50 mg/kg. For the same compound, the MIC90 [34] was 40 µg/mL (≈ 53.5 µM), the MIC [12] was 40 µg/mL (≈ 53.5 µM) and the MIC [13] was 2.5 µg/mL (≈ 3.34 µM). The MIC [14] was 40 µg/mL (≈ 53.5 µM), the MIC50 [15] was 40 µg/mL (≈ 53.5 µM) and the MIC90 [15] was 40 µg/mL (≈ 53.5 µM). The ED50 [16] was > 100 mg/kg, the MIC50 [35] was 1.2 µg/mL (≈ 1.6 µM) and the MIC [17] was 40 µg/mL (≈ 53.5 µM). The MIC [18] was 0.04 µg/mL (≈ 0.0535 µM), the MIC [19] was 0.08 µg/mL (≈ 0.107 µM) and the MIC [20] was 40 µg/mL (≈ 53.5 µM). The ED50 [21] was 12.6 mg/kg, the MIC [23] was 40 µg/mL (≈ 53.5 µM) and the ED50 [24] was 109 mg/kg. The ED50 [25] was 346 mg/kg, the ED50 [26] was > 100 mg/kg and the ED50 [27] was > 100 mg/kg. For the same compound, the MIC90 [36] was 40 µg/mL (≈ 53.5 µM), the MIC50 [28] was 40 µg/mL (≈ 53.5 µM) and the MIC90 [28] was 40 µg/mL (≈ 53.5 µM). It also gave an MIC50 [37] of 40 µg/mL (≈ 53.5 µM), an MIC90 [37] of 40 µg/mL (≈ 53.5 µM) and an ED50 [29] of 600 mg/kg. It also gave an MIC [30] of 2.5 µg/mL (≈ 3.34 µM), an MIC50 [31] of 1.2 µg/mL (≈ 1.6 µM) and an MIC90 [31] of 5 µg/mL (≈ 6.68 µM). For the same compound, the ED50 [32] was > 100 mg/kg and the MIC50 [38] was 40 µg/mL (≈ 53.5 µM).

In the case of `CC1(C)S[C@@H]2[C@H](NC(=O)[C@H](N)c3ccccc3)C(=O)N2[C@H]1C(=O)O` [AMPICILLIN], the MIC50 [2] is reported as 1.2 µg/mL (≈ 3.43 µM), the MIC90 [2] is reported as 1 µg/mL (≈ 2.86 µM) and the ED50 [24] is reported as > 600 mg/kg. The ED50 [25] was 5.5 mg/kg, the ED50 [29] was 39 mg/kg and the MIC50 [31] was 0.3 µg/mL (≈ 0.859 µM). The MIC90 [31] was 0.6 µg/mL (≈ 1.72 µM).

Reference: ChEMBL document CHEMBL1131139, “Synthesis and antibacterial activity of ketolides (6-O-methyl-3-oxoerythromycin derivatives): a new class of antibacterials highly potent against macrolide-resistant and -susceptible respiratory pathogens” (1998)
